# Pyk2 oligo antag = antagonists of Pyk2 self-association, primary screen, Q293 cells, FERM NanoBiT luminescence, HTS | actives 0.83% (n = 99,000) | active compounds read low | z-score (the deposit names both 25 µM and 10 µM) | Protein-tyrosine kinase 2-beta (Homo sapiens), Q14289;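 active = Z-score of -3 or lower, scaled per plate to the spread of control and sample wells; inactive = z-score above -3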;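 also: negative z-score means lost luminescence so less FERM oligomerization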
# ERa coact pot = enhancers of ERα–SRC-1 coactivator binding, primary screen, biochemical, TR-FRET, ERα LBD, low estradiol; TR-FRET ERalpha-LBD/SRC-Cy5 coactivator binding, 2 h; 100 = basal binding, no effect; coactivator binding (% of control), % at 25.6 µM; actives 1.3% (n = 86,000); in the data active = activity above about 200%;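 also: binding measured in presence of low estradiol as agonist stimulus; 0% = peptide alone without receptor and 100% = receptor with peptide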
# RORa activator = activators of orphan receptor RORA, primary screen, cell-based, luminescence; Nuclear receptor ROR-alpha (Homo sapiens), P35398; CHO-K1 Gal4-RORA LBD luciferase reporter; percent increase over mock-subtracted basal signal; activation, % at 10 µM; actives 1.5% (n = 65,000); AID 560, 2006;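 active = activation above the mean of all tested compounds plus 3 SD, cut at about 49% in these data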;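 also: 0% = DMSO-treated RORA cells and 100% = added signal equal to DMSO minus mock-transfected cells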
# Target sequence (P35398 whole entry, looked up, the tested form may be a part): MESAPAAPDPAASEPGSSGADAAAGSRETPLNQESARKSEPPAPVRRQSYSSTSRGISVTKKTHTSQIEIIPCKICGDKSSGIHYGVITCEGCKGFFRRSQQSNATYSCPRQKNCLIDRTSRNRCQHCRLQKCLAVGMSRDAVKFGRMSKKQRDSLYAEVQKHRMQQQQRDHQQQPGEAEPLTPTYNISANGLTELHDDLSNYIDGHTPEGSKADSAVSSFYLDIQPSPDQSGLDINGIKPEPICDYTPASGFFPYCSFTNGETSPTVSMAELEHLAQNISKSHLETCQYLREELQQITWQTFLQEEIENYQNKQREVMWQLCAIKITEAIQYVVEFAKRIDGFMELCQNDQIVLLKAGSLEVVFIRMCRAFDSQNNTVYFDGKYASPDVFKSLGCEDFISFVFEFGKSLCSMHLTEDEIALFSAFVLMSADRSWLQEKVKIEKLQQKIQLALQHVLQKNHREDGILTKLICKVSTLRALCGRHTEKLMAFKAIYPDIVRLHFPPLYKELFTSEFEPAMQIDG
# SF-1 act = activators of human SF-1, primary screen, cell-based, CHO-K1, Gal4-SF-1 LBD, luciferase luminescence | Steroidogenic factor 1 (Homo sapiens), Q13285 | CHO-K1 Gal4-SF-1 LBD luciferase reporter; % increase over DMSO SF-1-specific signal | activation, % at 10 µM | actives 1.9% (n = 65,000) | AID 522, 2006;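 active = activation above the mean activation of all tested compounds plus 3 SD, cut at about 50% in these data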
#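 Material: Gal4–SF-1 LBD one-hybrid luciferase reporter in CHO-K1 cells | Amount: 4,000 cells per well | Compound dosing: 10 µM single point, 1% DMSO | Schedule: 20 h compound treatment, 37 °C | Measured by: SteadyLite luciferase luminescence | Evaluation: Percent activation versus DMSO | Control set: DMSO-treated SF-1-transfected cells as negative, DMSO-treated mock-transfected cells lacking SF-1 as background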
# ERa SRC1 inh = ERα–SRC-1 coactivator interaction inhibitors, primary screen, biochemical, TR-FRET, ERα LBD, estradiol-bound; Estrogen receptor (Homo sapiens), P03372; TR-FRET ER-alpha LBD / SRC-1 peptide; inhibition, % at 25.6 µM; actives 1.7% (n = 86,000); AID 629, 2007; in the data active = inhibition above about 50%;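 also: 0% = receptor plus peptide control and 100% = peptide only without receptor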
# ERb coact inh = inhibitors of ERβ-SRC1 coactivator interaction, primary screen, biochemical, TR-FRET, ERβ LBD, SRC-1 peptide; Estrogen receptor beta (Homo sapiens), Q92731; TR-FRET ER-beta LBD / SRC1-Cy5 peptide binding; receptor agonist-loaded with 1 µM estradiol; inhibition, % at 25.6 µM; actives 1.3% (n = 86,000);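 active = compounds whose percent inhibition of the receptor-coactivator binding signal exceeds about 50% in the single-dose screen, limit read from the data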;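 also: 0% = receptor plus peptide wells without compound and 100% = peptide-only wells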
# The depositor's hits bear a star; · = no result shown; [ ] = another dose, or the depositor's remark. Sampled rows, rich in hits. Any-hit rate of the full collection: about 4.8%.
SMILES,Pyk2 oligo antag,ERa coact pot,RORa activator,SF-1 act,ERa SRC1 inh,ERb coact inh
O=C(COC(=O)c1cncc(Br)c1)NCCC1=CCCCC1,0.9,106,-3,-8,-15,-1
COc1ccc(Cn2c3nc4ccccc4nc3c3c(=O)n(Cc4ccco4)c(C)nc32)cc1,·,138,-10,-7,75*,60*[fluorescence artefact?]
O=C(c1csc2c1CCCCC2)N1CCN(c2ncccn2)CC1,0.3,·,22,-7,·,·
CCCCOC(=O)Nc1ccc2c(C)cc(=O)oc2c1,-0.87,118,·,·,10,2
CCCCn1c(NC(=O)CC)c(C#N)c2nc3ccccc3nc21,-0.02,221*[fluorescence artefact?],18,0,72*,43
CC(=O)c1cccc(NC(=O)c2onc(C)c2Cl)c1,·,88,·,·,4,0
O=C(Nc1ccccc1C(=O)NCC1CCCO1)c1ccccc1 (configuration not stated),-0.43,·,·,·,·,·
O=c1[nH]c2cc3c(cc2cc1C(c1nnnn1Cc1ccccc1)N1CCCc2ccccc21)OCO3 (configuration not stated),·,151,-17,2,56*[fluorescence artefact?],30
CCOc1ccccc1NC(=O)CSc1nnnn1-c1ccc(C(=O)OC)cc1,-0.42,113,-15,-11,-7,-2
Cc1cc(N2CCOCC2)nc(SCc2ccc(Cl)cc2Cl)n1,-1.1,·,·,·,·,·
COc1cc(/C=C2/C(=N)N3C=CSC3=NC2=O)ccc1OCCCOc1ccccc1C,0.03,68,·,·,71*,72*[fluorescence artefact?]
Cn1c(SCC(=O)N2CCCCC2)nc2c([nH]c3ccccc32)c1=O,·,94,-5,-12,26,8
Cc1cc(C)nc(NC2=NCC(=O)N2c2cc(Cl)cc(Cl)c2)n1,0.58,474*[fluorescence artefact?],-1,-18,-36,-2
O=C(Cc1cccs1)Nc1nnc(CCc2ccccc2)s1,-1.1,103,-13,6,16,19
O=C(CSc1nnnn1-c1cccc(F)c1)Nc1nc2ccccc2s1,1,298*,·,·,55*[fluorescence artefact?],17
COc1ccc(C2=CC(c3c(C)nn(-c4ccccc4)c3Cl)n3nnnc3N2)cc1OC (configuration not stated),-1.7,76,-5,-9,-2,-6
CCN1C(=S)SC(=O)C1=C1C=C(C)N(Cc2ccco2)C(C)=C1,0.94,87,18,53*,-14,1
O=C(COc1ccccc1Cl)NC(=O)NC1CCCC1,-1.6,89,20,53*,1,-2
CCCc1nc2sc3ccccc3c(=O)c2c(=O)n1Cc1ccco1,-1.1,69,-2,4,70*[fluorescence artefact?],64*
CCCn1c(SCc2cc(=O)[nH]c3ccccc23)nc2c1c(=O)n(C)c(=O)n2C,1.6,102,-12,-11,4,1
c1ccc(CCCc2nc(-c3ccccn3)no2)cc1,-0.27,98,50*,57*,0,0
CCOCCCn1c(=N)c(C(=O)NCc2ccc3c(c2)OCO3)cc2c(=O)n3ccccc3nc21,·,73,-4,-1,36,24
CCCOc1ccc(S(=O)(=O)n2cc(Br)c(=O)[nH]c2=O)cc1,1.8,116,50*,22,-1,-2
N#C/C(C(=O)Oc1ccccc1)=C1\C=CC=CN1,-0.13,93,58*,35,-32,-14
COc1ccc(CCNC(=O)c2[nH]c(C)c(C(C)=O)c2C)cc1,1,93,·,·,0,15
SMILES,Pyk2 oligo antag,ERa coact pot,RORa activator,SF-1 act,ERa SRC1 inh,ERb coact inh
Cc1cc(C(=O)Nc2sc3c(c2C#N)CCCC3)no1,0.24,93,41,71*,-1,-1
Cc1nnsc1C(=O)NC1CCCCC1,1.5,·,·,·,·,·
CCCCOc1ccc(-c2nnn(CC(=O)NCc3ccco3)n2)cc1,-1.1,106,198*,37,-5,1
N#CC1=C(N)Nc2ncnn2C1c1ccc(F)cc1 (configuration not stated),0.15,·,·,·,·,·
Cc1ccccc1Nc1nc(N)nc(CSc2nc3ccccc3c(=O)n2C)n1,-3.1*,108,·,·,78*,-9
O=C(CN1C(=O)c2ccccc2S1(=O)=O)c1ccccc1,0.58,117,-50,-42,10,0
Cc1occc1C(=O)Nc1ccc2c(c1)OCO2,-0.13,98,18,53*,3,4
Cc1ccc(N/C(CSC(N)=O)=N/S(=O)(=O)c2ccccc2)cc1,1.6,95,·,·,-5,0
CCOC(=O)N1CCN(C(=O)c2ccccc2-c2ccccc2)CC1,-0.45,111,17,60*,-1,-5
COC(=O)Nc1c(-c2ccccc2)nc2ccc(C)cn12,0.33,101,2,-3,3,83*
Cc1nnc(SCCN2CCOCC2)n1C,0.21,·,7,13,·,·
CC1(C)Cc2c(sc3c4nnnn4c4nnnn4c23)CO1,·,43,-6,0,80*,6
O=C(NCCC1=CCCCC1)C(=O)NCC(c1ccco1)N1CCN(c2ccc(F)cc2)CC1 (configuration not stated),0.67,·,·,·,·,·
Cc1ccc(NS(=O)(=O)c2cccc(C(=O)OCC(=O)NCc3ccco3)c2)cc1,0.11,92,-26,2,53*,45
O=C(NCCCN1CCN(c2cccc(Cl)c2)CC1)c1ccc(N2CCCC2=O)cc1,0.7,101,5,-14,-7,0
COc1ccc(-c2cc(C(=O)N3CCN(Cc4ccccc4)CC3)no2)cc1OC,-1.1,113,11,-8,-4,-11
COc1cc(C(=O)OCC(=O)c2cc(C)n(C)c2C)cc(OC)c1OC,0.14,103,36,52*,1,16
CCC(=O)Nc1cccc(-c2nnc(SCC(=O)NCc3ccco3)n2C)c1,0.61,·,-2,-11,·,·
CCCCNc1ccc2nsnc2c1[N+](=O)[O-],0.31,·,·,·,·,·
COc1ccc(C(=O)N2CCN(C(=O)Cc3ccccc3)CC2)cc1OC,0.7,99,-23,3,-1,-1
Cc1ccc(-n2c(C)nc3c(cnn3-c3ccc(C)c(C)c3)c2=O)cc1C,·,103,·,·,-8,-5
Cc1onc(-c2c(Cl)cccc2Cl)c1C(=O)N/N=C(\N)COc1ccc(Cl)cc1,0.96,·,·,·,·,·
Cc1cccc(C(=O)N2c3ccccc3C(=O)OC2c2ccc3c(c2)OCO3)c1 (configuration not stated),-0.65,·,·,·,·,·
COC(=O)c1sccc1-c1ccc(/C=N/OC(=O)c2ccccc2)o1,-0.94,·,·,·,·,·
